Converted amounts (≈) assume the structure as drawn. Where a SMILES comes first, the peptide text is derived from it. Bridges are numbered along the chain shown (N, C = ends). [ ]: non-standard residue; d: D form. The star is where a group is joined. NMePhe(4-NMe2) = CN[C@@H](Cc1ccc(N(C)C)cc1)C(=O)O; Pip(4-oxo) = O=C1CCN[C@H](C(=O)O)C1; Picolinoyl(3-OH) = O=C(c1ncccc1O)*; Phg = N[C@H](C(=O)O)c1ccccc1; dAbu = CC[C@@H](N)C(=O)O
Assays:
Format in all cases: functional
Escherichia coli [1] = assay: Antimicrobial activity against Escherichia coli TG1 harboring plasmid pEX19Gm by agar dilution method
How it was run: (§1)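 Agar dilution MICs on MH medium, final inoculum about 10^4 CFU per spot. Tested in A. hydrophila ATCC 7966T and E. coli TG1 strains (wild type, ΔaheB::kan or ΔacrAB), each carrying empty pEX19Gm or a pump-encoding plasmid (pEXAheABC, pUCAcrAB). Run at least in triplicate, mode value reported.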

[2] = (§2) Antimicrobial activity against Aeromonas hydrophila subsp. hydrophila ATCC 7966 harboring plasmid pEX19Gm by agar dilution method in presence of 64 mg/L efflux pump inhibitor phenylalanine-arginine-beta-naphthylamide
[3] = (§3) Antimicrobial activity against aheB deficient kanamycin-resistant Aeromonas hydrophila subsp. hydrophila ATCC 7966 harboring plasmid pEX19Gm by agar dilution method in presence of 64 mg/L efflux pump inhibitor phenylalanine-arginine-beta-naphthylamide
Escherichia coli [4] = assay: Antimicrobial activity against acrAB-deficient Escherichia coli TG1 harboring AcrAB efflux pump by agar dilution method; how it was run: as §1
Escherichia coli [5] = assay: Antimicrobial activity against acrAB-deficient Escherichia coli TG1 harboring AheABC efflux pump by agar dilution method; how it was run: as §1
[6] = (§4) Antimicrobial activity against Aeromonas hydrophila subsp. hydrophila ATCC 7966 harboring plasmid pEX19Gm by agar dilution method; how it was run: as §1
Escherichia coli [7] = assay: Antimicrobial activity against acrAB-deficient Escherichia coli TG1 harboring plasmid pEX19Gm by agar dilution method; how it was run: as §1
[8] = (§5) Antimicrobial activity against aheB deficient kanamycin-resistant Aeromonas hydrophila subsp. hydrophila ATCC 7966 harboring AheABC efflux pump by agar dilution method; how it was run: as §1
[9] = (§6) Antimicrobial activity against aheB deficient kanamycin-resistant Aeromonas hydrophila subsp. hydrophila ATCC 7966 harboring plasmid pEX19Gm by agar dilution method; how it was run: as §1
[10] = (§7) Antimicrobial activity against aheB-deficient kanamycin-resistant Aeromonas hydrophila subsp. hydrophila ATCC 7966 harboring AheABC efflux pump by agar dilution method in presence of 64 mg/L efflux pump inhibitor phenylalanine-arginine-beta-naphthylamide
[11] = tested on: Aeromonas hydrophila subsp. hydrophila ATCC 7966; assay: as §2
[12] = tested on: Aeromonas hydrophila subsp. hydrophila ATCC 7966; assay: as §3
[13] = tested on: Aeromonas hydrophila subsp. hydrophila ATCC 7966; assay: as §4; how it was run: as §1
[14] = tested on: Aeromonas hydrophila subsp. hydrophila ATCC 7966; assay: as §5; how it was run: as §1
[15] = tested on: Aeromonas hydrophila subsp. hydrophila ATCC 7966; assay: as §6; how it was run: as §1
[16] = tested on: Aeromonas hydrophila subsp. hydrophila ATCC 7966; assay: as §7

Compound	MIC (Escherichia coli [1]) [µg/mL]	MIC [2] [µg/mL]	MIC [3] [µg/mL]	MIC (Escherichia coli [4]) [µg/mL]	MIC (Escherichia coli [5]) [µg/mL]	MIC [6] [µg/mL]	MIC (Escherichia coli [7]) [µg/mL]	MIC [8] [µg/mL]	MIC [9] [µg/mL]	MIC [10] [µg/mL]	MIC [11] [µg/mL]	MIC [12] [µg/mL]	MIC [13] [µg/mL]	MIC [14] [µg/mL]	MIC [15] [µg/mL]	MIC [16] [µg/mL]
CN(C)c1ccc2cc3ccc(N(C)C)cc3nc2c1 [ACRIDINE ORANGE]	> 1020	256	128	> 1020	256 (≈ 965 µM)	512 (≈ 1930 µM)	128 (≈ 482 µM)	1020 (≈ 3860 µM)	256 (≈ 965 µM)	256						
CCN1CCN(C(=O)N[C@@H](C(=O)N[C@@H]2C(=O)N3C(C(=O)O)=C(CSc4nnnn4C)CS[C@H]23)c2ccc(O)cc2)C(=O)C1=O [CEFOPERAZONE]	0.25 (≈ 0.387 µM)	0.25	0.06	8 (≈ 12.4 µM)	0.06 (≈ 0.0929 µM)	0.25 (≈ 0.387 µM)	0.03 (≈ 0.0465 µM)	2 (≈ 3.1 µM)	0.06 (≈ 0.0929 µM)	2						
CO/N=C(\C(=O)N[C@@H]1C(=O)N2C(C(=O)O)=C(COC(N)=O)CS[C@H]12)c1ccco1 [CEFUROXIME]	4 (≈ 9.43 µM)	1	0.25	8 (≈ 18.9 µM)	2 (≈ 4.71 µM)	1 (≈ 2.36 µM)	0.5 (≈ 1.18 µM)	4 (≈ 9.43 µM)	0.25 (≈ 0.589 µM)	4						
CC[C@H]1OC(=O)[C@H](C)[C@@H](O[C@H]2C[C@@](C)(OC)[C@@H](O)[C@H](C)O2)[C@H](C)[C@@H](O[C@@H]2O[C@H](C)C[C@H](N(C)C)[C@H]2O)[C@](C)(O)C[C@@H](C)C(=O)[C@H](C)[C@@H](O)[C@]1(C)O [ERYTHROMYCIN]	64 (≈ 87.2 µM)	2	1	128 (≈ 174 µM)	32 (≈ 43.6 µM)	16 (≈ 21.8 µM)	1 (≈ 1.36 µM)	64 (≈ 87.2 µM)	8 (≈ 10.9 µM)	2						
CC(=O)O[C@H]1C[C@@]2(C)[C@@H](C[C@@H](O)[C@H]3[C@@]4(C)CC[C@@H](O)[C@@H](C)[C@@H]4CC[C@@]32C)/C1=C(\CCC=C(C)C)C(=O)O [FUSIDIC ACID]	512 (≈ 991 µM)	2	1	512 (≈ 991 µM)	128 (≈ 248 µM)	128 (≈ 248 µM)	2 (≈ 3.87 µM)	256 (≈ 495 µM)	64 (≈ 124 µM)	8						
CC[n+]1c(-c2ccccc2)c2cc(N)ccc2c2ccc(N)cc21.[Br-] [HOMIDIUM BROMIDE]	512	128	64	512	64	128	2	512	64	512						
CCC[C@@H]1C[C@@H](C(=O)N[C@@H]([C@H]2O[C@H](SC)[C@H](O)[C@@H](O)[C@H]2O)[C@@H](C)O)N(C)C1 [LINCOMYCIN]	1020 (≈ 2520 µM)	128	64	> 1020	512 (≈ 1260 µM)	128 (≈ 315 µM)	64 (≈ 157 µM)	256 (≈ 630 µM)	64 (≈ 157 µM)	256						
CN(C)c1ccc(O)c2c1C[C@H]1C[C@H]3[C@H](N(C)C)C(O)=C(C(N)=O)C(=O)[C@@]3(O)C(O)=C1C2=O [MINOCYCLINE]	1 (≈ 2.19 µM)	0.5	0.25	2 (≈ 4.37 µM)	1 (≈ 2.19 µM)	1 (≈ 2.19 µM)	0.12 (≈ 0.262 µM)	2 (≈ 4.37 µM)	0.4 (≈ 0.874 µM)	1						
CC[C@H]1NC(=O)[C@@H](NC(=O)c2ncccc2O)[C@@H](C)OC(=O)[C@H](c2ccccc2)NC(=O)[C@@H]2CC(=O)CCN2C(=O)[C@H](Cc2ccc(N(C)C)cc2)N(C)C(=O)[C@@H]2CCCN2C1=O [PRISTINAMYCIN 1A] ({Picolinoyl(3-OH)}-T[dAbu]P[NMePhe(4-NMe2)][Pip(4-oxo)][Phg]; ester 1-C)	64 (≈ 73.8 µM)	2	1	64 (≈ 73.8 µM)	64 (≈ 73.8 µM)	32 (≈ 36.9 µM)	4 (≈ 4.61 µM)	128 (≈ 148 µM)	8 (≈ 9.23 µM)	4						
CO[C@H]1/C=C/O[C@@]2(C)Oc3c(C)c(O)c4c(O)c(c(/C=N/N5CCN(C)CC5)c(O)c4c3C2=O)NC(=O)/C(C)=C\C=C\[C@H](C)[C@H](O)[C@@H](C)[C@@H](O)[C@@H](C)[C@H](OC(C)=O)[C@@H]1C [RIFAMPIN]	16 (≈ 19.4 µM)	0.06	0.03	16 (≈ 19.4 µM)	8 (≈ 9.72 µM)	2 (≈ 2.43 µM)	8 (≈ 9.72 µM)	4 (≈ 4.86 µM)	1 (≈ 1.22 µM)	0.12						
COc1cc(Cc2cnc(N)nc2N)cc(OC)c1OC [TRIMETHOPRIM]	0.2 (≈ 0.689 µM)	8	4	0.05 (≈ 0.172 µM)	0.05 (≈ 0.172 µM)	16 (≈ 55.1 µM)	0.05 (≈ 0.172 µM)	32 (≈ 110 µM)	8 (≈ 27.6 µM)	16						
TRIBUTYLSTANNANYL	> 1020			> 1020	16		4				2	2	32	256	16	4
